In ChEMBL document CHEMBL1765022, “Synthesis and biological evaluation of tetracyclic thienopyridones as antibacterial and antitumor agents” (Bioorg Med Chem, 2011):
≈ marks a conversion by molar mass, not a printed value.

Tested on: Haemophilus influenzae
Assay: Antimicrobial activity against Haemophilus influenzae ATCC 19418 by broth dilution method
Type: functional
Conditions: not given
Summary of the method: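 H. influenzae was grown in Haemophilus Test Medium using twofold serial broth dilution. […] Drug-free, DMSO-only and organism-free control tubes were included. Triplicates, with at least three independent experiments.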

Row | SMILES | MIC
1 | COc1c(N2C[C@@H]3CCCN[C@@H]3C2)c(F)cc2c(=O)c(C(=O)O)cn(C3CC3)c12 [MOXIFLOXACIN] | 0.03 µg/mL (≈ 74.7 nM)
2 | COc1ccc2c(c1)[nH]c1c2sc2c1c(=O)c(C(=O)O)cn2C1CC1 | 0.15 µg/mL (≈ 423 nM)

Tested on: Staphylococcus aureus
Assay: Antimicrobial activity against quinilone-pencillin-resistant Staphylococcus aureus isolate SAR 4790 by broth dilution method
Type: functional
Conditions: not given
Summary of the method: (§1)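 Twofold serial broth dilution in Mueller Hinton Broth. […] Drug-free tubes, DMSO-only tubes and organism-free tubes served as growth, solvent and sterility controls. Three replicates per organism, at least three independent experiments.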

Row | SMILES | MIC
3 | COc1c(N2C[C@@H]3CCCN[C@@H]3C2)c(F)cc2c(=O)c(C(=O)O)cn(C3CC3)c12 [MOXIFLOXACIN] | 50 µg/mL (≈ 125000 nM)
4 | COc1ccc2c(c1)[nH]c1c2sc2c1c(=O)c(C(=O)O)cn2C1CC1 | > 100 µg/mL

Tested on: not listed separately
Assay: Antimicrobial activity against Bacillus thuringiensis var.kurstaki BGSC 4D1 by broth dilution method
Type: functional, Bacillus thuringiensis serovar kurstaki
Conditions: not given
Summary of the method: (§2)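 Twofold serial broth dilution in Mueller Hinton Broth. […] Growth (drug-free), DMSO solvent and organism-free sterility tubes were included. Three replicates per organism, at least three independent experiments.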

Row | SMILES | MIC
5 | COc1c(N2C[C@@H]3CCCN[C@@H]3C2)c(F)cc2c(=O)c(C(=O)O)cn(C3CC3)c12 [MOXIFLOXACIN] | 0.03 µg/mL (≈ 74.7 nM)
6 | COc1ccc2c(c1)[nH]c1c2sc2c1c(=O)c(C(=O)O)cn2C1CC1 | 0.007 µg/mL (≈ 19.8 nM)

Tested on: Acinetobacter baumannii
Assay: Antimicrobial activity against quinilone-pencillin-resistant Acinetobacter baumannii clinical isolate by broth dilution method
Type: functional
Conditions: not given

Row | SMILES | MIC
7 | COc1ccc2c(c1)[nH]c1c2sc2c1c(=O)c(C(=O)O)cn2C1CC1 | > 100 µg/mL

Tested on: Bacillus subtilis
Assay: Antimicrobial activity against Bacillus subtilis ATCC 6633 by broth dilution method
Type: functional
Conditions: not given
Summary of the method: as §2

Row | SMILES | MIC
8 | COc1c(N2C[C@@H]3CCCN[C@@H]3C2)c(F)cc2c(=O)c(C(=O)O)cn(C3CC3)c12 [MOXIFLOXACIN] | 15 ng/mL (≈ 37.4 nM)
9 | COc1ccc2c(c1)[nH]c1c2sc2c1c(=O)c(C(=O)O)cn2C1CC1 | 0.3 ng/mL (≈ 0.847 nM)

Tested on: Staphylococcus epidermidis
Assay: Antimicrobial activity against Staphylococcus epidermidis ATCC 12228 by broth dilution method
Type: functional
Conditions: not given
Summary of the method: as §2

Row | SMILES | MIC
10 | COc1c(N2C[C@@H]3CCCN[C@@H]3C2)c(F)cc2c(=O)c(C(=O)O)cn(C3CC3)c12 [MOXIFLOXACIN] | 0.07 µg/mL (≈ 174 nM)
11 | COc1ccc2c(c1)[nH]c1c2sc2c1c(=O)c(C(=O)O)cn2C1CC1 | 0.15 µg/mL (≈ 423 nM)

Tested on: Pseudomonas aeruginosa
Assay: Antimicrobial activity against Pseudomonas aeruginosa ATCC 9027 by broth dilution method
Type: functional
Conditions: not given
Summary of the method: as §2

Row | SMILES | MIC
12 | COc1c(N2C[C@@H]3CCCN[C@@H]3C2)c(F)cc2c(=O)c(C(=O)O)cn(C3CC3)c12 [MOXIFLOXACIN] | 0.7 µg/mL (≈ 1740 nM)
13 | COc1ccc2c(c1)[nH]c1c2sc2c1c(=O)c(C(=O)O)cn2C1CC1 | > 100 µg/mL

Tested on: Staphylococcus aureus
Assay: Antimicrobial activity against Staphylococcus aureus ATCC 6538 by broth dilution method
Type: functional
Conditions: not given
Summary of the method: as §2

Row | SMILES | MIC
14 | COc1c(N2C[C@@H]3CCCN[C@@H]3C2)c(F)cc2c(=O)c(C(=O)O)cn(C3CC3)c12 [MOXIFLOXACIN] | 0.03 µg/mL (≈ 74.7 nM)
15 | COc1ccc2c(c1)[nH]c1c2sc2c1c(=O)c(C(=O)O)cn2C1CC1 | 0.015 µg/mL (≈ 42.3 nM)

Tested on: A549
Assay: Antitumor activity against human A549 cells after 72 hrs by MTT assay
Type: functional, cell-based
Conditions: A549, 72 h
Summary of the method: (§3)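 Cells were kept at 37 °C in 5% CO₂, in medium with 2 mM glutamine and 10% FBS; HuDe fibroblasts were grown in DMEM. Compounds were freshly dissolved in DMSO (final ≤0.1% v/v; controls received equal solvent) and applied at 0.1–20 µM for 72 h. Viability was read by MTT. IC₅₀ was extrapolated from Hill-fitted dose–response curves, from at least three independent experiments.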

Row | SMILES | IC50
16 | COc1ccc2c(c1)[nH]c1c2sc2c1c(=O)c(C(=O)O)cn2C1CC1 | 2600 nM

Tested on: Aspergillus niger
Assay: Antimicrobial activity against Aspergillus niger ATCC 6275 by broth dilution method
Type: functional
Conditions: not given
Summary of the method: (§4)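 Fungi were tested by twofold serial broth dilution in Sabouraud Dextrose Broth. Inoculum was 1x10³ CFU/mL, with 48 h at 30 °C before MIC determination. Growth, DMSO solvent and sterility controls were included. Three replicates per organism, at least three independent experiments.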

Row | SMILES | MIC
17 | COc1c(N2C[C@@H]3CCCN[C@@H]3C2)c(F)cc2c(=O)c(C(=O)O)cn(C3CC3)c12 [MOXIFLOXACIN] | > 100 µg/mL
18 | COc1ccc2c(c1)[nH]c1c2sc2c1c(=O)c(C(=O)O)cn2C1CC1 | > 100 µg/mL

Tested on: Acinetobacter baumannii
Assay: Antimicrobial activity against Acinetobacter baumannii ATCC 19606 by broth dilution method
Type: functional
Conditions: not given
Summary of the method: as §2

Row | SMILES | MIC
19 | COc1c(N2C[C@@H]3CCCN[C@@H]3C2)c(F)cc2c(=O)c(C(=O)O)cn(C3CC3)c12 [MOXIFLOXACIN] | 0.15 µg/mL (≈ 374 nM)
20 | COc1ccc2c(c1)[nH]c1c2sc2c1c(=O)c(C(=O)O)cn2C1CC1 | 3 µg/mL (≈ 8470 nM)

Tested on: Bacillus cereus
Assay: Antimicrobial activity against Bacillus cereus ATCC 11778 by broth dilution method
Type: functional
Conditions: not given
Summary of the method: as §2

Row | SMILES | MIC
21 | COc1c(N2C[C@@H]3CCCN[C@@H]3C2)c(F)cc2c(=O)c(C(=O)O)cn(C3CC3)c12 [MOXIFLOXACIN] | 0.3 µg/mL (≈ 747 nM)
22 | COc1ccc2c(c1)[nH]c1c2sc2c1c(=O)c(C(=O)O)cn2C1CC1 | 0.03 µg/mL (≈ 84.7 nM)

Tested on: NHDF
Assay: Antitumor activity against human NHDF cells after 72 hrs by MTT assay
Type: functional, cell-based
Conditions: not given
Summary of the method: as §3

Row | SMILES | IC50
23 | COc1ccc2c(c1)[nH]c1c2sc2c1c(=O)c(C(=O)O)cn2C1CC1 | > 10 µM

Tested on: Saccharomyces cerevisiae
Assay: Antimicrobial activity against Saccharomyces cerevisiae ATCC 9763 by broth dilution method
Type: functional
Conditions: not given
Summary of the method: as §4

Row | SMILES | MIC
24 | COc1c(N2C[C@@H]3CCCN[C@@H]3C2)c(F)cc2c(=O)c(C(=O)O)cn(C3CC3)c12 [MOXIFLOXACIN] | > 100 µg/mL
25 | COc1ccc2c(c1)[nH]c1c2sc2c1c(=O)c(C(=O)O)cn2C1CC1 | > 100 µg/mL

Tested on: not listed separately
Assay: Inhibition of Escherichia coli DNA gyrase assessed as reduction of DNA supercoiling activity using pBR322 DNA substrate after 30 mins by electrophoresis
Conditions: not given

Row | SMILES | IC50
26 | COc1c(N2C[C@@H]3CCCN[C@@H]3C2)c(F)cc2c(=O)c(C(=O)O)cn(C3CC3)c12 [MOXIFLOXACIN] | 0.85 µg/mL (≈ 2120 nM)
27 | COc1ccc2c(c1)[nH]c1c2sc2c1c(=O)c(C(=O)O)cn2C1CC1 | 1.1 µg/mL (≈ 3100 nM)

Tested on: Candida tropicalis
Assay: Antimicrobial activity against Candida tropicalis ATCC 1369 by broth dilution method
Type: functional
Conditions: not given
Summary of the method: as §4

Row | SMILES | MIC
28 | COc1c(N2C[C@@H]3CCCN[C@@H]3C2)c(F)cc2c(=O)c(C(=O)O)cn(C3CC3)c12 [MOXIFLOXACIN] | > 100 µg/mL
29 | COc1ccc2c(c1)[nH]c1c2sc2c1c(=O)c(C(=O)O)cn2C1CC1 | > 100 µg/mL

Tested on: Staphylococcus epidermidis
Assay: Antimicrobial activity against quinilone-pencillin-resistant Staphylococcus epidermidis clinical isolate by broth dilution method
Type: functional
Conditions: not given

Row | SMILES | MIC
30 | COc1ccc2c(c1)[nH]c1c2sc2c1c(=O)c(C(=O)O)cn2C1CC1 | 6 µg/mL (≈ 16900 nM)

Tested on: MCF7
Assay: Antitumor activity against human MCF7 cells after 72 hrs by MTT assay
Type: functional, cell-based
Conditions: MCF7, 72 h
Summary of the method: as §3

Row | SMILES | IC50
31 | COc1ccc2c(c1)[nH]c1c2sc2c1c(=O)c(C(=O)O)cn2C1CC1 | 1600 nM

Tested on: Escherichia coli
Assay: Antimicrobial activity against Escherichia coli ATCC 8739 by broth dilution method
Type: functional
Conditions: not given
Summary of the method: as §2

Row | SMILES | MIC
32 | COc1c(N2C[C@@H]3CCCN[C@@H]3C2)c(F)cc2c(=O)c(C(=O)O)cn(C3CC3)c12 [MOXIFLOXACIN] | 0.03 µg/mL (≈ 74.7 nM)
33 | COc1ccc2c(c1)[nH]c1c2sc2c1c(=O)c(C(=O)O)cn2C1CC1 | > 100 µg/mL

Tested on: not listed separately
Assay: Inhibition of Escherichia coli topoisomerase 4 assessed as decatenation of kDNA after 30 mins by electrophoresis
Conditions: not given
Summary of the method: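 E. coli topoisomerase IV decatenation of kinetoplast DNA was run in 40 mM HEPES-KOH pH 7.6 with 100 mM potassium glutamate, at varying compound amounts. Products were separated by agarose electrophoresis and quantified by gel documentation. IC₅₀ (µg/mL) is the concentration halving decatenation relative to drug-free enzyme control.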

Row | SMILES | IC50
34 | COc1c(N2C[C@@H]3CCCN[C@@H]3C2)c(F)cc2c(=O)c(C(=O)O)cn(C3CC3)c12 [MOXIFLOXACIN] | 5 µg/mL (≈ 12500 nM)
35 | COc1ccc2c(c1)[nH]c1c2sc2c1c(=O)c(C(=O)O)cn2C1CC1 | > 24 µg/mL

Tested on: Priestia megaterium
Assay: Antimicrobial activity against Bacillus megaterium ATCC 19213 by broth dilution method
Type: functional
Conditions: not given
Summary of the method: as §2

Row | SMILES | MIC
36 | COc1c(N2C[C@@H]3CCCN[C@@H]3C2)c(F)cc2c(=O)c(C(=O)O)cn(C3CC3)c12 [MOXIFLOXACIN] | 3 ng/mL (≈ 7.47 nM)
37 | COc1ccc2c(c1)[nH]c1c2sc2c1c(=O)c(C(=O)O)cn2C1CC1 | 0.03 ng/mL (≈ 0.0847 nM)

Tested on: Staphylococcus aureus
Assay: Antimicrobial activity against quinilone-pencillin-resistant Staphylococcus aureus isolate SAR 72 by broth dilution method
Type: functional
Conditions: not given
Summary of the method: as §1

Row | SMILES | MIC
38 | COc1c(N2C[C@@H]3CCCN[C@@H]3C2)c(F)cc2c(=O)c(C(=O)O)cn(C3CC3)c12 [MOXIFLOXACIN] | 12 µg/mL (≈ 29900 nM)
39 | COc1ccc2c(c1)[nH]c1c2sc2c1c(=O)c(C(=O)O)cn2C1CC1 | 1.5 µg/mL (≈ 4230 nM)
